Laboratory results from ChEMBL document CHEMBL1122001, “Darmstoff analogues. 2. Ring and side-chain effects on smooth-muscle contraction” (1982).
Active and inactive are the calls of the source. The calls are words filed in the database; no cut-off is given here.

Assays:
Assay type in all cases: functional
Cavia porcellus [1] = organism: Cavia porcellus; experiment: Compound was tested for its ability to cause contraction of guinea pig ileum; Inactive
Cavia porcellus [2] = organism: Cavia porcellus; experiment: Compound was tested for its ability to cause contraction of guinea pig ileum; Active
Cavia porcellus [3] = organism: Cavia porcellus; experiment: Concentration required for half-maximal contraction of guinea pig ileum
Cavia porcellus [4] = organism: Cavia porcellus; experiment: Potency for guinea pig ileum contraction relative to acetylcholine
Summary of the method: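 Ileal strip held in an oxygenated (95% O2/5% CO2) buffer bath under 1-g tension, with contraction magnitude recorded on a dynograph. An acetylcholine control response curve was run first, then a test compound curve after tissue recovery. The value is the ratio of the doses giving 50% of maximal response.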

Row | Compound | Activity (Cavia porcellus [1]) | further results
1 | CCCCCCCCCCCCCCCC1OC(COP(=O)(O)O)CS1 (stereo not drawn) | inactive | –
2 | CCCCCCCCCCCCCCCC1CCC(COP(=O)(O)O)C1 (stereo not drawn) | inactive | –
3 | CCCCCCCCCCCCCCCC1CCC(COP(=O)(O)O)O1 (stereo not drawn) | inactive | –
4 | CCCCCCCC/C=C/CCCCCCCC1CCC(COP(=O)(O)O)O1 (stereo not drawn) | inactive | –
5 | CCCCCCCC/C=C/CCCCCCCC1OC(COP(=O)(O)O)CS1 (cis isomer) | inactive | –
6 | CCCCCCCC/C=C/CCCCCCCC1COC(COP(=O)([O-])O)CO1.[Na+] (stereo not drawn) | – | Activity (Cavia porcellus [2]): Active; Concentration (Cavia porcellus [3]): 16 µM; Potency (Cavia porcellus [4]): 0.05%
7 | CCCCCCCC/C=C/CCCCCCCC1OCC(COP(=O)([O-])O)O1.[Na+] (cis isomer) | – | Activity (Cavia porcellus [2]): Active; Potency (Cavia porcellus [4]): 0.4%
8 | CCCCCCCC/C=C/CCCCCCCC1CCC(COP(=O)(O)O)C1 (cis isomer) | inactive | –
9 | CCCCCCCCCCCCCCCC1OCC(COP(=O)(O)O)O1 (stereo not drawn) | inactive | –
10 | CCCCCCCCCCCCCCCC1COC(COP(=O)(O)O)CO1 (stereo not drawn) | inactive | –
